Measured values as given in ChEMBL document CHEMBL1129727, “Chiral pyrrolo[2,3-d]pyrimidine and pyrimido[4,5-b]indole derivatives: structure-activity relationships of potent, highly stereoselective A1-adenosine receptor antagonists” (J Med Chem, 1996).
In brackets after ≈: the same amount, converted by molar mass.

Key:
[1] = target: Adenosine receptors; A1 & A2 (Rattus norvegicus) (UniProt P29276+P25099+P30543); assay: Selectivity ratio between A1 and A2-receptors estimated as A2/A1; format: protein assay
[2] = target: T1, Adenosine receptor A1 (Rattus norvegicus, UniProt P25099); assay: Radioligand binding assay for [3H]-PIA affinity towards Adenosine A1 receptor of rat cerebral cortical membrane
T1 sequence (P25099 whole entry): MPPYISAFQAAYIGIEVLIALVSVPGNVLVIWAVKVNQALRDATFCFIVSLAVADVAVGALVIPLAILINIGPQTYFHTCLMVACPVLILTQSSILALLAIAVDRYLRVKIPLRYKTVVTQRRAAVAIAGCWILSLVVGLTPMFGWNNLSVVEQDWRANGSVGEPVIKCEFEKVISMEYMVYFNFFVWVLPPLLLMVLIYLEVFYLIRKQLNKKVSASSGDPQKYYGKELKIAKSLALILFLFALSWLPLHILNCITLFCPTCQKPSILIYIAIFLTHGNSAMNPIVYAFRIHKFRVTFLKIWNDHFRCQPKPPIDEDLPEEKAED
Method in brief: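 Rat cerebral cortical membranes incubated with [3H]-(R)-PIA. Nonspecific binding defined with 10 μM 2-chloroadenosine. Five to six test concentrations, each in triplicate, in at least three separate experiments. Ki calculated from inhibition of binding.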

[3] = target: Adenosine receptor A2a (Rattus norvegicus, UniProt P30543); assay: Radioligand binding assay for [3H]NECA affinity towards adenosine A2A receptor of rat striatum; format: tissue-based
Method in brief: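 Rat striatal membranes incubated with [3H]NECA. 50 nM N6-cyclopentyladenosine present to block A1 sites. Nonspecific binding defined with 5 mM theophylline. Five to six test concentrations, each in triplicate, in at least two separate experiments. Ki derived from inhibition of binding.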

[4] = Solubility in 50 mM TRIS-HCl buffer containing 2.5% DMSO, pH 7.4; format: physicochemical; details: read-out: S
Method in brief: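 A 10 mM DMSO stock was diluted 1:40 into 50 mM TRIS-HCl, pH 7.4 (2.5% DMSO), then shaken overnight at room temperature to equilibrium. After centrifugation, the supernatant was filtered and serially diluted. Dilutions were tested in an A1 binding assay with [3H]CHA (KD 1 nM).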

[5] = Solubility in 50 mM TRIS-HCl buffer containing 1% DMSO, pH 7.4; format: physicochemical; details: read-out: S
Method in brief: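 Bruns–Fergus biochemical method. 10 mM DMSO stock diluted 1:100 into 50 mM Tris-HCl pH 7.4, shaken overnight at room temperature, centrifuged and filtered through cotton. Serial dilutions of the saturated supernatant tested in an A1 [3H]CHA binding assay (KD 1 nM).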

[6] = Partition coefficient (logP); format: physicochemical; details: octanol/water
[7] = target: T2, Adenosine receptor A3 (Rattus norvegicus) (UniProt P28647); assay: Percent inhibition of binding to rat Adenosine A3 receptor at 10 uM
T2 sequence (whole entry): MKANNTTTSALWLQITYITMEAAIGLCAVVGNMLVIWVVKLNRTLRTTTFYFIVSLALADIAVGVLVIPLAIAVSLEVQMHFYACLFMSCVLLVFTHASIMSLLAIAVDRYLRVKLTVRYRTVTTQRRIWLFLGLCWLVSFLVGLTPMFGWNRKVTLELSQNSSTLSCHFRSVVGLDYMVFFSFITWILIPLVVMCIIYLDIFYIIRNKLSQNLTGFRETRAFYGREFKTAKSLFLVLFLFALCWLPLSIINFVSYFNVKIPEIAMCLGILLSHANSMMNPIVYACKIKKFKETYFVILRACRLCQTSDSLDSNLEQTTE

[8] = target: Adenosine receptor A2a (Rattus norvegicus) (UniProt P30543); assay: Antagonism of NECA-stimulated adenylate cyclase at Adenosine A2A receptor in rat PC12 cell membranes
[9] = target: T3, Adenosine receptor A2b (Rattus norvegicus) (UniProt P29276); assay: Antagonistic binding affinity for rat Adenosine A2B receptor
T3 sequence (whole entry): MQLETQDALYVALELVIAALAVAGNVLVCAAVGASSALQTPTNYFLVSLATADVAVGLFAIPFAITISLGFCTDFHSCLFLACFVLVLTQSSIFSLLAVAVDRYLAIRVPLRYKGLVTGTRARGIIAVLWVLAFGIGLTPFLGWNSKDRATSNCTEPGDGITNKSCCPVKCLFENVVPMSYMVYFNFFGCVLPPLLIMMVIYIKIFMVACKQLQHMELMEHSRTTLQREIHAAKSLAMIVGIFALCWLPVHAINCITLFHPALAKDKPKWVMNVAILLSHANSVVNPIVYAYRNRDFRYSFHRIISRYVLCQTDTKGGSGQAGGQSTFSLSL

Sequence of Adenosine receptor A2a (P30543 whole entry): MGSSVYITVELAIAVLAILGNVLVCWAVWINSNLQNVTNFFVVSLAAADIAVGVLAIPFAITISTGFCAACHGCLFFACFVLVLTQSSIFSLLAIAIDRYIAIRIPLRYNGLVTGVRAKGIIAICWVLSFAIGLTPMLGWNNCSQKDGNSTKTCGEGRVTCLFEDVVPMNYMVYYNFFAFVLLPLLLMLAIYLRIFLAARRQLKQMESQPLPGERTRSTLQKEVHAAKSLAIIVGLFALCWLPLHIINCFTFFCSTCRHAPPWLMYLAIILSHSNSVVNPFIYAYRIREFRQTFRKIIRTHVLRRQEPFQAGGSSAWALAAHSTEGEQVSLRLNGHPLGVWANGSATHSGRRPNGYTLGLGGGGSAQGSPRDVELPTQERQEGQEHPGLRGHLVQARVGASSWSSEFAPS
Sequence of Adenosine receptors; A1 & A2 (Rattus norvegicus) (P30543 whole entry, looked up, one chain of several): as the sequence (P30543 whole entry) above
Sequence of Adenosine receptor A2a (Rattus norvegicus) (P30543 whole entry): as above

Row | Structure (SMILES) | Ki [2] | Ki [3] | Selectivity ratio [1] | other results
1 | Cc1nc2nc(-c3ccccc3)[nH]c(N[C@@H](C)c3ccccc3)c-2c1C | – | – | – | Selectivity [1]: > 47
2 | Cc1c(C)n([C@H](C)c2ccccc2)c2nc(-c3ccccc3)nc(O)c12 | 2.98 µM | > 30 µM | – | Selectivity [1]: > 10
3 | Cc1nc2nc(-c3ccccc3)[nH]c(N[C@H](C)c3ccccc3)c-2c1C | 0.0067 µM | > 30 µM | – | solubility [4]: 5.9 µM (≈ 2.02 µg/mL); solubility [5]: 1.5 µM (≈ 0.514 µg/mL); logP [6]: 3.5; Selectivity [1]: > 4480
4 | C[C@H](c1ccccc1)N1C(=O)C2(CCCC2)c2c(O)nc(-c3ccccc3)nc21 | > 30 µM | > 30 µM | – | –
5 | Cc1c(C)n([C@H](C)c2ccccc2)c2nc(-c3ccc(Cl)c(Cl)c3)nc(N)c12 | 0.33 µM | > 30 µM | > 91 | –
6 | Cc1c(C)n([C@@H](C)c2ccccc2)c2nc(-c3ccc(Cl)c(Cl)c3)nc(N)c12 | 1.8 µM | – | > 17 | –
7 | Cc1c(C)n([C@H](C)c2ccccc2)c2ncnc(N[C@H](C)c3ccccc3)c12 | – | > 30 µM | – | –
8 | Cc1c(C)n([C@H](C)c2ccccc2)c2nc(-c3ccc(Cl)cc3)nc(N)c12 | 0.05 µM | > 30 µM | > 600 | solubility [4]: 7.2 µM (≈ 2.71 µg/mL); solubility [5]: 2.2 µM (≈ 0.829 µg/mL)
9 | Oc1ncnc2c1c1ccccc1n2-c1ccccc1 | – | – | – | inhibition [7]: < 20%; Kb [8]: 2.5 µM; Kb [9]: 3.4 µM
10 | Cc1c(C)n([C@@H](C)c2ccccc2)c2nc(-c3ccccc3)[nH]c(=O)c12 | > 30 µM | > 30 µM | – | –
11 | Cc1c(C)n([C@@H](C)c2ccccc2)c2nc(-c3ccccc3Cl)nc(N)c12 | 0.273 µM | > 30 µM | > 110 | –
12 | Cc1c(C)n([C@@H](C)c2ccccc2)c2nc(-c3ccc(Cl)cc3)[nH]c(=O)c12 | > 30 µM | > 30 µM | – | –
13 | O=C1N(c2ccccc2)c2ncnc(O)c2C12CCCC2 | – | – | – | Selectivity [1]: 13
14 | Cc1c(C)n([C@@H](C)c2ccccc2)c2nc(-c3cccc(Cl)c3)nc(N)c12 | 0.485 µM | > 30 µM | > 62 | –
15 | Cc1c(C)n([C@H](C)c2ccccc2)c2nc(-c3ccc(Cl)cc3)nc(O)c12 | > 30 µM | > 30 µM | – | –
16 | Cc1ccc([C@H](C)n2c3ccccc3c3c(N)nc(-c4ccccc4)nc32)cc1 | 0.297 µM | > 30 µM | > 101 | –
17 | Cc1[nH]c2nc(-c3ccccc3)nc(N[C@@H](C)c3ccccc3)c2c1C | 0.64 µM | > 30 µM | – | –
18 | O=C1Nc2ncnc(O)c2C12CCCC2 | – | – | – | Selectivity [1]: 2.7
19 | C[C@H](c1ccccc1)n1c2ccccc2c2c(O)nc(-c3ccccc3)nc21 | > 30 µM | > 30 µM | – | –
20 | C[C@@H](c1ccccc1)n1c2ccccc2c2c(N)nc(-c3ccccc3)nc21 | 0.064 µM | > 30 µM | – | –
21 | Cc1c(C)n([C@@H](C)c2ccccc2)c2ncnc(N[C@@H](C)c3ccccc3)c12 | – | > 30 µM | – | –
22 | Cc1c(C)n([C@@H](C)c2ccccc2)c2nc(-c3ccc(Cl)cc3)nc(N)c12 | 0.878 µM | > 30 µM | > 34 | –

The next lines start with results.

Row | Ki [2] | Ki [3] | Selectivity ratio [1] | Structure (SMILES) | other results
23 | 0.32 µM | > 30 µM | > 94 | C[C@@H](Cc1ccccc1)n1c2ccccc2c2c(N)nc(-c3ccccc3)nc21 | –
24 | > 30 µM | > 30 µM | – | C[C@@H](c1ccccc1)n1c2ccccc2c2c(O)nc(-c3ccccc3)nc21 | –
25 | 0.022 µM | 8.3 µM | – | Nc1nc(-c2ccccc2)nc2c1c1ccccc1n2-c1ccccc1 | Selectivity [1]: 377
26 | 0.101 µM | > 10 µM | > 99 | COc1ccc(-c2nc(N)c3c(C)c(C)n([C@H](C)c4ccccc4)c3n2)cc1 | –
27 | 1.13 µM | 27.7 µM | 25 | CC(c1ccccc1)n1c2ccccc2c2c(N)ncnc21 (configuration not stated) | –
28 | – | 88.4 µM | – | CC(c1ccccc1)N1C(=O)C2(CCCC2)c2c(O)ncnc21 (configuration not stated) | Selectivity [1]: 26
29 | 0.0076 µM | 16.3 µM | 2140 | Cc1c(C)n([C@H](C)c2ccccc2)c2nc(-c3cccc(Cl)c3)nc(N)c12 | solubility [5]: 2.8 µM (≈ 1.06 µg/mL)
30 | 0.0047 µM | 3.71 µM | 789 | Cc1c(C)n([C@@H](C)c2ccccc2)c2nc(-c3ccccc3)nc(N)c12 | solubility [5]: 0.26 µM (≈ 0.089 µg/mL)
31 | 0.165 µM | 81 µM | 490 | Cc1c(C)n([C@H](C)c2ccccc2)c2nc(-c3ccccc3)nc(N)c12 | –
32 | 0.014 µM | 21.4 µM | 1530 | Cc1ccc([C@@H](C)n2c3ccccc3c3c(N)nc(-c4ccccc4)nc32)cc1 | –
33 | 0.083 µM | > 10 µM | > 120 | COc1cccc(-c2nc(N)c3c(C)c(C)n([C@H](C)c4ccccc4)c3n2)c1 | –
34 | 1.3 µM | 17.2 µM | – | O=C1N(c2ccccc2)c2nc[nH]c(=O)c2C12CCCC2 | –
35 | 0.0026 µM | 6.2 µM | – | C[C@H](c1ccccc1)n1c2ccccc2c2c(N)nc(-c3ccccc3)nc21 | solubility [4]: 1.5 µM (≈ 0.547 µg/mL); solubility [5]: 0.48 µM (≈ 0.175 µg/mL)
36 | 0.0096 µM | 5.2 µM | 537 | Cc1c(C)n([C@H](C)c2ccccc2)c2nc(-c3ccccc3Cl)nc(N)c12 | –
37 | 127 µM | 346 µM | – | O=C1Nc2nc[nH]c(=O)c2C12CCCC2 | –
